Measurements taken from ChEMBL document CHEMBL4622961, “Design, Synthesis, and Preliminary Immunological Studies of MUC1-Based Antitumor Vaccines Adjuvanted with R- and S-FSL-1” (2020).
Active and inactive are the calls of the source. The calls are words filed in the database; no cut-off is given here.

Columns and labels:
[1] = tested on: Mus musculus; experiment: Adjuvanted-antitumor vaccine activity in C57BL/6 mouse assessed as induction of MUC1-specific antisera production by measuring binding activity with MCF7 cells expressing MUC1 at 4 nmol, ip administered on […] and measured after 1 week post-last dose by incubating cells with compound-immunized mouse sera for 1 hr by FACS analysis; assay type: functional, organism-based
Summary of the method: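 Antisera were collected 1 week after the fourth ip immunization (days 0, 14, 28, 42) of female C57BL/6 mice. MUC1-expressing human breast cancer MCF-7 cells were incubated with the antisera, then with FITC-labelled goat anti-mouse antibody, and binding was read by flow cytometry. The PBS-immunized group served as control.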

[2] = tested on: Mus musculus; experiment: Adjuvanted-antitumor vaccine activity in C57BL/6 mouse assessed as potentiation of MUC1 specific Th2 immune response by measuring increase in serum IgG1 level at 4 nmol, ip administered on […] and measured after 1 week post last dose by ELISA; assay type: functional, organism-based
Summary of the method: (§1)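 Female C57BL/6 mice, immunized intraperitoneally on days 0, 14, 28 and 42 (PBS group as control). Sera were collected 1 week after the last dose. ELISA measured total IgG titer or the IgG1, IgG2b, IgG2c and IgG3 isotypes. Values are given as mean ± SD.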

[3] = tested on: Mus musculus; experiment: Adjuvanted-antitumor vaccine activity in C57BL/6 mouse assessed as potentiation of MUC1 specific Th2 immune response by measuring ratio of IgG1 to IgG2c in serum at 4 nmol, ip administered […] and measured after 1 week post last dose by ELISA; assay type: functional
Summary of the method: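 Sera from female C57BL/6 mice given ip doses on days 0, 14, 28 and 42 were taken 1 week after the last dose. IgG1 and IgG2c were measured by ELISA and expressed as an IgG1/IgG2c ratio; a ratio above 1 was read as a Th2-type response.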

[4] = tested on: Mus musculus; experiment: Adjuvanted-antitumor vaccine activity in C57BL/6 mouse assessed as potentiation of MUC1 mediated immune response by measuring increase in serum IgG2b level at 4 nmol, ip administered on […] and measured after 1 week post last dose by ELISA; assay type: functional, organism-based; summary of the method: as §1
[5] = tested on: Peritoneal macrophage; experiment: Adjuvanted-antitumor vaccine activity in C57BL/6 mouse peritoneal macrophages assessed as induction of IL-12 production after 24 hrs by ELISA; assay type: functional, cell-based
Summary of the method: (§2)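 Peritoneal macrophages were harvested from C57BL/6 mice and incubated with the adjuvanted vaccine constructs. IL-6 and IL-12 released into the culture supernatant were quantified against a PBS control. Values are given as mean ± SD.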

[6] = tested on: Mus musculus; experiment: Adjuvanted-antitumor vaccine activity in C57BL/6 mouse assessed as potentiation of Th2 mediated response by measuring increase in IL-4 level in splenocytes at 4 nmol, ip administered on […] and measured after 1 weeks post-last dose by incubating splenocytes with MUC1 peptide for 48 hrs by ELISA; assay type: functional, organism-based
Summary of the method: (§3)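 Splenocytes came from female C57BL/6 mice immunized ip on days 0, 14, 28 and 42. They were restimulated in culture with MUC1 peptide (10 μg/mL), and IL-4, IL-6, IL-12 and IFN-γ were measured in the supernatants. A PBS-immunized group served as comparison.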

[7] = tested on: Mus musculus; experiment: Adjuvanted-antitumor vaccine activity in C57BL/6 mouse assessed as potentiation of Th1 mediated response by measuring increase in IL-12 level in splenocytes at 4 nmol, ip administered on […] and measured after 1 weeks post-last dose by incubating splenocytes with MUC1 peptide for 48 hrs by ELISA; assay type: functional, organism-based; summary of the method: as §3
[8] = tested on: Peritoneal macrophage; experiment: Adjuvanted-antitumor vaccine activity in C57BL/6 mouse peritoneal macrophages assessed as induction of IL-6 production after 24 hrs by ELISA; assay type: functional, cell-based; summary of the method: as §2
[9] = tested on: Mus musculus; experiment: Aduvanted-antitumor vaccine activity in C57BL/6 mouse assessed as potentiation of MUC1 specific Th1 immune response by measuring increase in serum IgG2c level at 4 nmol, ip administered […] and measured after 1 week post last dose by ELISA; assay type: functional, organism-based; summary of the method: as §1
[10] = tested on: Mus musculus; experiment: Adjuvanted-antitumor vaccine activity in C57BL/6 mouse assessed as potentiation of Th1 mediated response by measuring increase in IFN-gamma level in splenocytes at 4 nmol, ip administered […] and measured after 1 week post-last dose by incubating splenocytes with MUC1 peptide for 48 hrs by ELISA; assay type: functional, organism-based; summary of the method: as §3
[11] = tested on: Mus musculus; experiment: Adjuvanted-antitumor vaccine activity in C57BL/6 mouse assessed as potentiation of Th2 mediated response by measuring increase in IL-6 level in splenocytes at 4 nmol, ip administered […] and measured after 1 weeks post-last dose by incubating splenocytes with MUC1 peptide for 48 hrs by ELISA; assay type: functional, organism-based; summary of the method: as §3
[12] = tested on: Mus musculus; experiment: Adjuvanted-antitumor vaccine activity in C57BL/6 mouse assessed as potentiation of MUC1 mediated immune response by measuring increase in serum IgG3 level at 4 nmol, ip administered on […] and measured after 1 week post last dose by ELISA; assay type: functional, organism-based; summary of the method: as §1
[13] = tested on: Mus musculus; experiment: Adjuvanted-antitumor vaccine activity in C57BL/6 mouse assessed as induction of IgG production in serum at 4 nmol, ip administered […] and measured after 1 week post last dose by ELISA; assay type: functional, organism-based; summary of the method: as §1

Row | SMILES | Activity [1] | Activity [2] | Ratio [3] | Activity [4] | Activity [5] | Activity [6] | Activity [7] | Activity [8] | Activity [9] | Activity [10] | Activity [11] | Activity [12] | Activity [13]
1 | CCCCCCCCCCCCCCCC(=O)OC[C@@H](CSC[C@H](N)C(=O)NCC(=O)N[C@@H](CC(=O)O)C(=O)N1CCC[C@H]1C(=O)N[C@@H](CCCCN)C(=O)N[C@@H](Cc1c[nH]cn1)C(=O)N1CCC[C@H]1C(=O)N[C@@H](CCCCN)C(=O)N[C@@H](CO)C(=O)N[C@@H](Cc1ccccc1)C(=O)NCC(=O)NCC(=O)NCC(=O)N[C@@H](Cc1c[nH]cn1)C(=O)NCC(=O)N[C@H](C(=O)N[C@H](C(=O)N[C@@H](CO)C(=O)N[C@@H](C)C(=O)N1CCC[C@H]1C(=O)N[C@@H](CC(=O)O)C(=O)N[C@H](C(=O)N[C@@H](CCCNC(=N)N)C(=O)N1CCC[C@H]1C(=O)N[C@@H](C)C(=O)N1CCC[C@H]1C(=O)NCC(=O)N[C@@H](CO)C(=O)N[C@H](C(=O)N[C@@H](C)C(=O)N1CCC[C@H]1C(=O)N1CCC[C@H]1C(=O)N[C@@H](C)C(=O)O)[C@@H](C)O)[C@@H](C)O)[C@@H](C)O)C(C)C)OC(=O)CCCCCCCCCCCCCCC | Active | Active | >1 | Active | Active | Active | Active | Active | Active | Active | Active | Active | Active
2 | CCCCCCCCCCCCCCCC(=O)OC[C@H](CSC[C@H](N)C(=O)NCC(=O)N[C@@H](CC(=O)O)C(=O)N1CCC[C@H]1C(=O)N[C@@H](CCCCN)C(=O)N[C@@H](Cc1c[nH]cn1)C(=O)N1CCC[C@H]1C(=O)N[C@@H](CCCCN)C(=O)N[C@@H](CO)C(=O)N[C@@H](Cc1ccccc1)C(=O)NCC(=O)NCC(=O)NCC(=O)N[C@@H](Cc1c[nH]cn1)C(=O)NCC(=O)N[C@H](C(=O)N[C@H](C(=O)N[C@@H](CO)C(=O)N[C@@H](C)C(=O)N1CCC[C@H]1C(=O)N[C@@H](CC(=O)O)C(=O)N[C@H](C(=O)N[C@@H](CCCNC(=N)N)C(=O)N1CCC[C@H]1C(=O)N[C@@H](C)C(=O)N1CCC[C@H]1C(=O)NCC(=O)N[C@@H](CO)C(=O)N[C@H](C(=O)N[C@@H](C)C(=O)N1CCC[C@H]1C(=O)N1CCC[C@H]1C(=O)N[C@@H](C)C(=O)O)[C@@H](C)O)[C@@H](C)O)[C@@H](C)O)C(C)C)OC(=O)CCCCCCCCCCCCCCC | Active | Active | >1 | Active | Active | Active | Active | Active | Active | Active | Active | Active | Active
